According to ChEMBL document CHEMBL1125579, “Relative structure-inhibition analyses of the N-benzoyl and N-(phenylsulfonyl) amino acid aldose reductase inhibitors” (J Med Chem, 1991):

biological target: Aldo-keto reductase family 1 member B1 (Rattus norvegicus, UniProt P07943); assay: Inhibitory activity against aldose reductase in rat lens
Method in brief: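 Rat lens enzyme: 100 lenses from frozen rat eyes homogenized in distilled water and centrifuged at 5 °C; the supernatant was brought to 40% ammonium sulfate saturation and the freshly prepared supernatant was used. NADPH loss was read at 340 nm for 3 min.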

Q: Which IC50 does the source give for O=C(O)CN(C(=O)c1ccc(NC(=O)c2ccccc2)cc1)c1ccccc1 here?
A: 0.24 µM

Q: O=C(O)CNC(=O)c1ccc(NC(=O)Cc2ccccc2)cc1 was tested. Which IC50 did it give?
A: 21 µM

Q: How did the IC50 turn out when O=C(O)CNC(=O)c1cccc2ccccc12 was run?
A: 220 µM

Q: For O=C(O)CN(C(=O)c1ccc2ccccc2c1)c1ccccc1, which IC50 is on record?
A: 19 µM

Q: With CN(CC(=O)O)C(=O)c1ccc(F)cc1 as the compound, how does the IC50 read?
A: 8.8 µM

Q: With CN(CC(=O)O)C(=O)c1ccc(NC(=O)c2ccccc2)cc1 as the compound, how does the IC50 read?
A: 2.8 µM

Q: O=C(O)CN(C(=O)c1ccc([N+](=O)[O-])cc1)c1ccccc1 was tested. Which IC50 did it give?
A: 0.56 µM

Q: How did the IC50 turn out when O=C(O)CNC(=O)c1ccc2ccccc2c1 was run?
A: 70 µM

Q: For CN(CC(=O)O)C(=O)c1cccc2ccccc12, which IC50 is on record?
A: 40 µM

Q: With O=C(O)CNC(=O)c1ccc(NC(=O)CCc2ccccc2)cc1 as the compound, how does the IC50 read?
A: 45 µM

Q: With O=C(O)CNC(=O)c1cccc(NC(=O)c2ccccc2)c1 as the compound, how does the IC50 read?
A: 49 µM

Q: O=C(O)CNC(=O)c1ccc(NC(=O)c2ccccc2)cc1 was tested. Which IC50 did it give?
A: 9.6 µM

Q: COc1ccc(C(=O)N(CC(=O)O)c2ccccc2)cc1 was tested. Which IC50 did it give?
A: 3.2 µM

Q: Cc1ccc(C(=O)N(CC(=O)O)c2ccccc2)cc1 was tested. Which IC50 did it give?
A: 3.7 µM

Q: CN(CC(=O)O)C(=O)c1ccc([N+](=O)[O-])cc1 was tested. Which IC50 did it give?
A: 26 µM

Q: With CN(CC(=O)O)C(=O)c1ccc(N)cc1 as the compound, how does the IC50 read?
A: 11 µM

Q: Which IC50 does the source give for Cc1ccc(C(=O)N(C)CC(=O)O)cc1 here?
A: 13 µM

Q: O=C(O)CN(C(=O)c1ccccc1)c1ccccc1 was tested. Which IC50 did it give?
A: 6.3 µM

Q: Nc1ccc(C(=O)N(CC(=O)O)c2ccccc2)cc1 was tested. Which IC50 did it give?
A: 12 µM

Q: How did the IC50 turn out when O=C(O)CN(C(=O)c1cccc2ccccc12)c1ccccc1 was run?
A: 8.5 µM

Q: With COc1ccc(C(=O)N(C)CC(=O)O)cc1 as the compound, how does the IC50 read?
A: 6.7 µM

Q: Which IC50 does the source give for O=C(O)CN(C(=O)c1ccc(F)cc1)c1ccccc1 here?
A: 8.2 µM

Q: With CN(CC(=O)O)C(=O)c1ccccc1 as the compound, how does the IC50 read?
A: 23 µM

Q: With CN(CC(=O)O)C(=O)c1ccc2ccccc2c1 as the compound, how does the IC50 read?
A: 19 µM
